# According to the RNAGym collection of RNA variant scans (doi:10.1126/science.aae0568):
# Fewer inactive variants are shown than the library holds.
# B1: tRNA (parent)
# chain: GUUCCGUUGGCGUAAUGGUAACGCGUCUCCCUCCUAAGGAGAAGACUGCGGGUUCGAGUCCCGUACGGAACG
# Variants of: B1
# Assay: yeast fitness relative to wild type (ratio to wild type); higher = fitter; tRNA-Arg(CCU), competitive growth, 37 C, YPD
# Procedure, shortened: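 Changes in genotype frequencies gave Darwinian fitness relative to wild type. Frequencies were read by 100-nucleotide paired-end sequencing of gene amplicons before and after pooled Saccharomyces cerevisiae strains, carrying tRNA-Arg(CCU) gene variants at the native locus, were competed in YPD at 37°C for 24 hours in six replicates. A genotype was kept only with ≥ 100 starting reads, and estimates < 0.5 were set to 0.5.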
row,Variant,yeast fitness
1,GUUCCGUUGGCGUAAUGGUAAGGCGUCUCCCUCCUAAGGACAAGACUGCGGGUUCGAGUCCCGUUCGGAACG,≤ 0.5
2,GUUCCGUUGGCGUAAUGGUAAUGCGUCUCCCUCCUCAGGAGAAGACUGCGGGUUCGAGUGCCGUACGGAACG,≤ 0.5
3,GUUCCGUUGGCGUAAUGGUAAGGCGUCACCGUCCUAAGGAGAAGACUGCGGGUUCGAGUCCCGUACGGAACG,≤ 0.5
4,GUUCCGUUGGCGUAAUGGUAAGGCGUCUCCCUCCUAAGGAGAAGACUGCGGGUUCGAGUCCCAUAUGGAACG,0.593
5,GUUCCGUUGGCGUAAUGGUAAUGCGUCUCCCUCCUACGGAGAAGACUGCGGCUUCGAGUCCUGUACGGAACG,≤ 0.5
6,GUUCCGUUGGCGUAAUGGUAAGGCGUCUCCCUCCUAAGGAGAAGACUGCGGGUUCGAGUCCCGUACAGAACG,0.819
7,GUUCCGUUGGCGUAAUGGUAAGGCGUCUCCCUCCUAAGGAGAAGACCGCGGGGUCGAGUCCCGUACGGAACG,0.551
8,GUUCCGUUGGCGUAAUGGUAAGGCGUCUCCCUCCUAAGGAGAAGACUACGGGUUCGAGUCCCGUACGGAACG,0.988
9,GUUCCGUUGGCGUAAUGGUAAUGCGUCUCCCUCCUAUGGAGAAGACUGAGGGUUCGAGUCCUGUACGGAACG,0.598
10,GUUCCGUUGGCGUAAUGGUAAGGCGUCUCCCACCUAAGGAGAAGACUGCGGGUUCGAGUACCGUACGGCACG,0.619
11,GUUCCGUUGGCGUAAUGGUAAGGCCUCUCCCUCCUAAGGAGAGGACUGCGGGUUCGAGUCCCGUACGGAACG,0.584
12,GUUCCGUUGGCGUAAUGGUAAGGCGUCUCCCUCCUAAGGAGAAGACCGCGGGUUCGAGUCCCGUACGGAUCG,0.722
13,GUUCCGUUGGCGUAAUGGUAAGGCGUCUCCCUCCUAAAGAGAAGACCGCGGGUUCGAGUCCCGUACGGAACG,≤ 0.5
14,GUUCCGUUGGCGUAAUGGUAAUGCGUCUCCCUCCUUAGGAGAAGACUGCGGGUUCGAGUCCGAUACGGAACG,≤ 0.5
15,GUUCCGUUGGCGUAAUGGUAAGGCGACUCACUCCUAAGGAGUAGACUGCGGGUUCGAGUCCCGUACGGAACG,0.692
16,GUUCCGUUGGCGUAAUGGUAAGGCGUCACCCUCCUUAGGAGAAGACUGCGGGUUCGAGUCCCGUACGGAACG,0.631
17,GUUCCGUUGGCGUAAUGGUAAGGCGUCUCCCCCCUAAGGAGAAGACCGCGGGGUCGAGUCCCGUACGGAACG,≤ 0.5
18,GUUCCGUUGGCGUAAUGGUAAUGCGUCUCCCUCCUUAGGAGAAGACUGCGGGUUCGAGUCCCGUACGGAACG,0.591
19,GUUCCGUUGGCGUAAUGGUAAUGCGUCUCCCUCCUCAGGAGAAGACUGCGGGUUCGAGUCCCGUACGGAACG,0.616
20,GUUCCGUUGGCGUAAUGGUAAUGCGUCUCCCUCCUAGGGAGAAGACUCCGGGUUUGAGUCCCGUACGGAACG,0.64
21,GUUCCGUUGGCGUAAUGGUAAGACGUCUCGCUCCUAAGGAGAAGACUGCGGGUUCGAGUCCCGUCCGGAACG,0.535
22,GUUCCGUUGGCGUAAUGGUAAGGCGUCUCCCUCCUAAGGAGAAGACAGCGGGUUCGAGUCCCGUACAGAACG,≤ 0.5
23,GUUCCGUUGGCGUAAUGGUAAGGCGUCUCCCUCCUAAGAAGUAGACUGCGGGUUCGCGUCCCGUACGGAACG,≤ 0.5
24,GUUCCGUUGGCGUAAUGGUAAGUCGUCUCCCUCCUAAGGAGAAGACUGCGGGUUCGAGUCCCGUACGGAACG,0.73
25,GUUCCGUUGGCGUAAUGGUAAGCCGUCUCCCUCCUAAGGAGAAGACUGCGGGUUCGAGUCCCGUACGGAACG,0.779

row,Variant,yeast fitness
1,GUUCCGUUGGCGUAAUGGUAAGACGUCUCCCUCCUAAGGAGAAGAUUGCGGGUUCGGGUCCCGUACGGAACG,≤ 0.5
2,GUUCCGUUGGCGUAAUGGUAAGGCGCCUCCCACCUAAGGAGAAGACUACGGGUUCGAGUCCCGUACGGAACG,≤ 0.5
3,GUUCCGUUGGCGUAAUGGUAAGGCGUCUCCCUCCUAAGGAGAAGACUGCGGGUUCGAGUCCCGCACGGAACG,0.856
4,GUUCCGUUGGCGUAAUGGUAAGGCCUCUCCCUCCUAAGGAGAAGACUGCGGGUUCGAGUCGCGUACGGAACG,0.659
5,GUUCCGUUGGCGUAAUGGUAAGGCGUCUCCCUCCUAAGCAGAUAACCGCGGGUUCGACUCCCGUACGGAACG,≤ 0.5
6,GUUCCGUUGGCGUAAUGGUAAUGCGUCUCCCUCCUAAGGAGAAGACUGCGGGUUCGAGUCCCGUACGGAACG,0.908
7,GUUCCGUUGGCGUAAUGGUAAGGCGUCACCCUCCUAAGGAGAAGACUGCGGGUUCGAGUCCCGUACCGAACG,≤ 0.5
8,GUUCCGUUGGCGUAAUGGUAAGGCGUCUCCCUCCUAACGAGAAGACUGCGGGUUCGAGUCCCGUACGGAACG,0.775
9,GUUCCGUUGGCGUAAUGGUAAGGCGUCUCCCUCCUAAGGAGAAGACUGCGGGUUCGACUCACGUACGGUACG,≤ 0.5
10,GUUCCGUUGGCGUAAUGGUAAGGCGUCACCGUCCUAAGGAGAAGGCUGCGGGUUAGAGUCCCGUACGCAACG,≤ 0.5
11,GUUCCGUUGGCGUAAUGGUAAUGCGUCUCCCUCCUAUGGAGAAGACUGCGGGUUCGAGUCCCGUACGGAACG,0.694
12,GUUCCGUUGGCGUAAUGGUAAUGCGUCUCCCUCCUACGGAGAAGACUGCGGGUUCGAGUCCCGUACGGAACG,0.593
13,GUUCCGUUGGCGUAAUGGUAAGGCGUCACCCUCCUACGGAGCAGAAUGCGGGUUCGAGUCCCGUACGGAACG,≤ 0.5
14,GUUCCGUUGGCGUAAUGGUAAGGCGUCUCCCUCCUAAGGAGAAGACUGCGGGUUCGAGACCCGUACGGGACG,≤ 0.5
15,GUUCCGUUGGCGUAAUGGUAAUGCGUCUCCCUCCUCGGGAGAAGACUGCGGGUUCGAGUCCCGUGCGGAACG,≤ 0.5
16,GUUCCGUUGGCGUAAUGGUAAUGCGUCUCCCUCCUACGGGGAAGACUGCGGAAUCGAGUCCCGUACGGAACG,≤ 0.5
17,GUUCCGUUGGCGUAAUGGUAAGGCGUCUCCCUCCUAAGGAGAAGACUGCGGGUUCGAGUCCCGUACCGCACG,≤ 0.5
18,GUUCCGUUGGCGUAAUGGUAAGGCGGCUCCCUCCUAAGGAGAAAACUGCGGGUUGGAGUCCCCUACGGAACG,≤ 0.5
19,GUUCCGUUGGCGUAAUGGUAAGGCGUCUCCCUCCUAAGGAAAAGACUGCUGGUUCGAGUCCACUACGGAACG,≤ 0.5
20,GUUCCGUUGGCGUAAUGGUAAGGCGUCUCCCUCCUAAGGAGAAGACUGCGGGUUCGAGUCCCGCACGCAACG,0.623
21,GUUCCGUUGGCGUAAUGGUAAGGCGUCUCCCCCCUAGGGAGAAGACUGCGGGUUCGAGUCCCGUACGGAACG,0.559
22,GUUCCGUUGGCGUAAUGGUAAGGCGUCUCCCUCCUAAGGAGAAGACUGCGGGUUCGACUCCCGUAAGGAACG,≤ 0.5
23,GUUCCGUUGGCGUAAUGGUAAGGCGUCUCCCUCCUAAGGAGAACACCGCGGGUUCGAGUCCCGUACGGACCG,≤ 0.5
24,GUUCCGUUGGCGUAAUGGUAAGGCGUCCCCCUCCUAAGGAGAAGACUGCGGGUUCGAGUCCCGUACGGAACG,0.853
25,GUUCCGUUGGCGUAAUGGUAAGGCGUCUCCCUCCUAAGGAGAAGACUGCGGGUUCGAGACCCGUAAGGAACG,0.554

row,Variant,yeast fitness
1,GUUCCGUUGGCGUAAUGGUAAGGCAUCUCCCUCCUAAGGAGAAGACUGCGGGCUCGAGUCCCGUACGGAACG,≤ 0.5
2,GUUCCGUUGGCGUAAUGGUAAUGCGUCUCCCUCCUUAGGAGAAGACUGCGGGUUCAAGUCCCGUAUGGAACG,≤ 0.5
3,GUUCCGUUGGCGUAAUGGUAAGGCGUCUCCCUCCUAAGCAGAAGACUGCGGGUUCGAGGCCCGUAUGGAACG,0.504
4,GUUCCGUUGGCGUAAUGGUAAGGCGUCUCCCUCCUAAGGAGAAGACUGCGGCUUCGAGUCCCGUAUGAAACG,≤ 0.5
5,GUUCCGUUGGCGUAAUGGUAAUGCGUCUCCCUCCUAGGGAGAAGUCUGCGGAUUCGAGUCCGGUACGGAUCG,≤ 0.5
6,GUUCCGUUGGCGUAAUGGUAAGGCGUCACCGUCCUAAGGAGAAGACUGCGGGUUAGAGUCCCGUACGGAACG,≤ 0.5
7,GUUCCGUUGGCGUAAUGGUAAUGCGUCUCCCUCCUCAGGAGAAGACUGCGGGUCCGUGUCCCGUACGGAACG,≤ 0.5
8,GUUCCGUUGGCGUAAUGGUAAGGCGUCUCCCUCCUAAGGAGAAGACUGCCGGUUGGAGUCCCGUACGGAACG,≤ 0.5
9,GUUCCGUUGGCGUAAUGGUAAUGCGUCUCCCUCCUACGGACAAGACUGCGGGUUCGAGUCCCGUACGGAACG,≤ 0.5
10,GUUCCGUUGGCGUAAUGGUAAGGCGUCUCCCUCCUAAGGAGAAAACUGCGGGUUCGAGUCCCGUACGGAACG,0.846
11,GUUCCGUUGGCGUAAUGGUAAGGCGUCUCCCUCCUAAGGAGAAGACUGCGGGUUCGAGUCCCCUACGGAACG,0.623
12,GUUCCGUUGGCGUAAUGGUAAGGCGUCUCCCUCCUAAGCAGAAGACUGCCGGUUCGAGUCCCGUACGGAACG,≤ 0.5
13,GUUCCGUUGGCGUAAUGGUAAGGCGUCUCCCCCCUAAGGAGAAGACUGCGGGUUCGAGUCCCGUACGGUACG,0.705
14,GUUCCGUUGGCGUAAUGGUAAGGCGUCUCCCUCCUAAGGAGAAGACUGCGGGAUCGAGUCCCGUACGCAACG,≤ 0.5
15,GUUCCGUUGGCGUAAUGGUAAGGCGUCUCCCUCCUAAGGAGAAGACUGCGGGCUCGAGUCCCGUCCGGAACG,0.558
16,GUUCCGUUGGCGUAAUGGUAAGGCGUCUCCCUCCUAAGGAGAAGACUGCGGGUUCGAUUCCCGUACGGAACG,1.05
17,GUUCCGUUGGCGUAAUGGUAAUGCGUCUCCCUCCUAGGGAGAAGUCUGCGGGUUCGAGUCCCGUACGGAACG,0.547
18,GUUCCGUUGGCGUAAUGGUAAGGCGUCUCCCUCCGAAGGAGAAGACUGCGGGUUCGAGUCCCGUACGGAACG,0.62
19,GUUCCGUUGGCGUAAUGGUAAGGCGUCUCCCUCCAAAGGAGAAGACUGCGGGUUCGAGUCCCGUACGGAACG,0.614
20,GUUCCGUUGGCGUAAUGGUAAGGCGUCUCCCUCCUAAGGACAAGACUGCGGGUUCGAGUCCCGUACGGAACG,0.814
21,GUUCCGUUGGCGUAAUGGUAAGGCGUCUCCCUCCGAAGGCGAAGACUGCGGGUUCGAGUCCCGUACGGAACG,≤ 0.5
22,GUUCCGUUGGCGUAAUGGUAAGGCCUCUCCCUCCUAAGGAGAAGACUGCGGGUUCGAGUCCCGUACGGAACG,0.977
23,GUUCCGUUGGCGUAAUGGUAAGGCAUCUCCCUCCUAAGGAGAAGACUGCGGGUUCGAGUCCCGUACGGAACG,0.993
24,GUUCCGUUGGCGUAAUGGUAAUGCGUCUCCCUCCUAGGGAGAAGUCUGCGGAUCCGAGUCCCGUACGGAACG,≤ 0.5
25,GUUCCGUUGGCGUAAUGGUAAGGCGCCUCCCUUCUAUGGCGAAGACUGCGGGUUCGAGUCCCGUACGGAACG,≤ 0.5
